Legend:
Cavia porcellus = experiment: Cardiotoxicity in guinea pig assessed as effect on QTcB interval at 22.4 mg/kg; assay type: toxicity, organism-based; details: in vivo
[1] = molecular target: Free fatty acid receptor 1 (Mus musculus, UniProt Q76JU9); experiment: Agonist activity at mouse GPR40; assay type: functional
Mus musculus [2] = experiment: Antiobesity activity in diet-induced obesity C57Bl6/J mouse model assessed as change in plasma insulin level at 10 mg/kg bid for 15 days measured on day 15 post 6 hrs fasting; assay type: functional
Mus musculus [3] = experiment: Antiobesity activity in diet-induced obesity C57Bl6/J mouse model assessed as final insulin level in plasma at 10 mg/kg bid for 15 days measured on day 15 post 6 hrs fasting (reference value: 7304 +/- 2967 pg/ml); assay type: functional
Cytochrome P450 2C19 = Cytochrome P450 2C19 (Homo sapiens, UniProt P33261); experiment: Inhibition of CYP2C19 (unknown origin); assay type: ADME
[4] = Plasma concentration in mouse at 3 mg/kg; assay type: ADME, organism-based; details: in vivo
Summary of the method: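 Plasma exposure for a 3 mg/kg oral dose in mice was predicted from the mouse PK study, not measured directly. It was expressed as ng/mL and converted to µM.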

Mus musculus [5] = experiment: Antiobesity activity in diet-induced obesity C57Bl6/J mouse model assessed as basal glucose level in plasma at 10 mg/kg bid for 15 days measured on day 15 post 6 hrs fasting (reference value: 187 +/- 24 mg/dL); assay type: functional
Mus musculus [6] = experiment: Antidiabetic activity in diet-induced obese C57Bl/6 mouse model assessed as change in plasma glucose AUC at 3 mg/kg, po administered 30 mins prior to glucose challenge measured up to 90 mins post dose by OGTT; assay type: functional
Summary of the method: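 Diet-induced obese mice dosed orally at 0.1–3.0 mg/kg 30 min before an oral glucose load (time 0). Glucose followed from 30 min pre-glucose to 90 min post-glucose. Saxagliptin 1 mg/kg was the positive control.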

[7] = molecular target: T1, Free fatty acid receptor 4 (Rattus norvegicus, UniProt Q2AC31); experiment: Agonist activity at recombinant rat GPR120 expressed in HEK293 cells; assay type: functional, cell-based
T1 sequence (Q2AC31 whole entry): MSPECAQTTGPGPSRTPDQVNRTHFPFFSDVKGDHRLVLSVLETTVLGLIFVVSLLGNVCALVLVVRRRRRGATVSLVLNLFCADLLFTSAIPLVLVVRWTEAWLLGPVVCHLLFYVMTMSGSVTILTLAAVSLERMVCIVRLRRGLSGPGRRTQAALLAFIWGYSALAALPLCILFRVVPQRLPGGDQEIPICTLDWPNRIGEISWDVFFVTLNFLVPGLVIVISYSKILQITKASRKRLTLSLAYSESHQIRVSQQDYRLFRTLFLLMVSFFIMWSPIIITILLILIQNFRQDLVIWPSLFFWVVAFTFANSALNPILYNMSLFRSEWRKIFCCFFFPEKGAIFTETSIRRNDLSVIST

Mus musculus [8] = experiment: Antiobesity activity in diet-induced obesity C57Bl6/J mouse model assessed as basal insulin level in plasma at 10 mg/kg bid for 15 days measured on day 15 post 6 hrs fasting (reference value: 16959 +/- 4943 pg/ml); assay type: functional

Chain of Free fatty acid receptor 1 (Q76JU9 whole entry): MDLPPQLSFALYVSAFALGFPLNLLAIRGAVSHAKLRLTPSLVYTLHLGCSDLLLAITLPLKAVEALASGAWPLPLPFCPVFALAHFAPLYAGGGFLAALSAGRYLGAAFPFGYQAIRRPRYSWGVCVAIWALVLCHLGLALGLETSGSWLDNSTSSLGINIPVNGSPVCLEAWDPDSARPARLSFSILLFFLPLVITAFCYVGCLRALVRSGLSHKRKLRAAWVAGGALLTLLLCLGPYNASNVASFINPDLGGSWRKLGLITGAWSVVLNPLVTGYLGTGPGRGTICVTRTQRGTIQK
Chain of Cytochrome P450 2C19 (P33261 whole entry): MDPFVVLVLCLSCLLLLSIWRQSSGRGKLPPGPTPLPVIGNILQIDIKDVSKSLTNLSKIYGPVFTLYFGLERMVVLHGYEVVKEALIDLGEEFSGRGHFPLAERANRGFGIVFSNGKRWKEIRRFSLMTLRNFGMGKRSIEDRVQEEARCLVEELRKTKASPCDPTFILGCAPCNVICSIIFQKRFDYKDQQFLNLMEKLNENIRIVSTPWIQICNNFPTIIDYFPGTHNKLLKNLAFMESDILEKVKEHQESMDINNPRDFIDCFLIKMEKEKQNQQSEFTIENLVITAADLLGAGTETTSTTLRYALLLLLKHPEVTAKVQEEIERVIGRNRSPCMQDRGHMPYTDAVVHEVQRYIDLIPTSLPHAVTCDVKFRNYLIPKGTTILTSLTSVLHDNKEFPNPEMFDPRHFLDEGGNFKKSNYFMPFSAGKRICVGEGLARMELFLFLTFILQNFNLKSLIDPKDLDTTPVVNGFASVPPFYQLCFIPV

O=C(O)CCc1cc(F)c(OCc2c(C(F)(F)F)ccn2-c2ccc(Cl)cc2)c(F)c1
Activity (Cavia porcellus): Non-Toxic
EC50 [1]: 3.52 µM
Activity (Mus musculus [2]): -1080 pg/mL
Activity (Mus musculus [3]): 6225 pg/mL
INH (Cytochrome P450 2C19): 10 µM
concentration [4]: 8.64 µM
Activity (Mus musculus [5]): 203 mg/dL
Activity (Mus musculus [6]): -83%
EC50 [7]: 713 nM
Activity (Mus musculus [8]): 16966 pg/mL
